Measured values reported in ChEMBL document CHEMBL1126900, “Transformation of heterocyclic reversible monoamine oxidase-B inactivators into irreversible inactivators by N-methylation” (J Med Chem, 1993).

Target: T1, Amine oxidase [flavin-containing] B (Bos taurus, UniProt P56560)
T1 sequence (P56560 whole entry): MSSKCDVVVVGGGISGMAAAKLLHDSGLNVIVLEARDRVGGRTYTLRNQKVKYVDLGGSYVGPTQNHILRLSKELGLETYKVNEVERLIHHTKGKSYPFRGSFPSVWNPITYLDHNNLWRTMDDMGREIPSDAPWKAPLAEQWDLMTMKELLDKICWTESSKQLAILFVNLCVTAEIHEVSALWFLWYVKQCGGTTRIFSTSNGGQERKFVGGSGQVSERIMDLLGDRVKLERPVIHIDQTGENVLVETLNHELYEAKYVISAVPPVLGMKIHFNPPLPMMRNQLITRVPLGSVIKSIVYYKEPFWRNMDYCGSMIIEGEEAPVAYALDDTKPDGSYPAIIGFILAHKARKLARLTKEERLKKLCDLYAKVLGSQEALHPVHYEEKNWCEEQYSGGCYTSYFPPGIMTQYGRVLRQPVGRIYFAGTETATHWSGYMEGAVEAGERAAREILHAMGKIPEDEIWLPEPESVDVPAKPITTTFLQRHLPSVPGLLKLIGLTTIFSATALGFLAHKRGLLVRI
Experiment: Kinetic constant for inactivation of MAO B from replot of half-lives of inactivation
Details: for kinact: cattle
Outline: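 Bovine liver MAO-B (specific activity 4–6 units/mg) preincubated at 25 °C with inactivator hydrochloride at various concentrations, or none (control), in 100 mM potassium phosphate pH 7.40 with 2.0 mM glutathione. Aliquots taken periodically and assayed with 0.50 mM cinnamylamine in 100 mM Tris pH 9.0, 25 °C. Activity corrected against control. KI and kinact obtained by Kitz–Wilson replot of inactivation half-lives.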

Row | SMILES | Ki [mM] | kinact [s⁻¹]
1 | COc1ccc(N2CC(CN)OC2=O)cc1 (stereo unspecified) | – | 1.33e-05
2 | COc1ccc([C@H]2C[C@@H](CN(C)C)OC2=O)cc1 | 200 | 0.000283
3 | COc1ccc(N2CC(CN(C)C)CC2=O)cc1 (stereo unspecified) | 300 | 5.83e-05
4 | NCC1CN(c2ccc(OCc3cccc(Cl)c3)cc2)C(=O)O1 (stereo unspecified) | 0.067 | 0.00233
5 | CNCC1CN(c2ccc(OC)cc2)C(=O)O1 (stereo unspecified) | 4.7 | 3.17e-05
6 | COc1ccc(N2CC(CN)CC2=O)cc1 (stereo unspecified) | 6.7 | 1.12e-05
7 | CNCC1CC(=O)N(c2ccc(OC)cc2)C1 (stereo unspecified) | 50 | 5.83e-05

Continued by falling Ki, values first:

Row | Ki [mM] | kinact [s⁻¹] | SMILES
8 | 13.3 | 5e-05 | COc1ccc(N2CC(CN(C)C)OC2=O)cc1 (stereo unspecified)
9 | 6.7 | 7.33e-05 | COc1ccc(C2CC(CN)OC2=O)cc1 (stereo unspecified)
10 | 0.5 | 0.00137 | CN(C)CC1CN(c2ccc(OCc3cccc(Cl)c3)cc2)C(=O)O1 (stereo unspecified)
11 | 0.2 | 0.000417 | CNCC1CN(c2ccc(OCc3cccc(Cl)c3)cc2)C(=O)O1 (stereo unspecified)
